Assay results as given in ChEMBL document CHEMBL1158465, “Novel small molecule bradykinin B2 receptor antagonists” (J Med Chem, 2009).

Experiments:
B2 bradykinin receptor [1] = target: T1, B2 bradykinin receptor (Homo sapiens, UniProt P30411); experiment: Displacement of [3H]bradykinin from human recombinant B2 receptor expressed in HEK293 cells; type: cell-based
T1 sequence (P30411 whole entry): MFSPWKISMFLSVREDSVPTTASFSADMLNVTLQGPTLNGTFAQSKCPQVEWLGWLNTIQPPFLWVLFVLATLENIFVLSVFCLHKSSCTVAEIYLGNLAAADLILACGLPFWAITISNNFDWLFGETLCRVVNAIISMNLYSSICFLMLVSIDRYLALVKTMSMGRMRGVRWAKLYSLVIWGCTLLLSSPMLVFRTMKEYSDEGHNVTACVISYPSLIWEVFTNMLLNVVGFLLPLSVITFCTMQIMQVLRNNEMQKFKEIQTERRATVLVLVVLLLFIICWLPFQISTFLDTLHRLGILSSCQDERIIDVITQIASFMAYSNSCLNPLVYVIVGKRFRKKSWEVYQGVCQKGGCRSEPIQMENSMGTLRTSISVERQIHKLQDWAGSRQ

B2 bradykinin receptor [2] = target: T1, B2 bradykinin receptor; experiment: Antagonist activity at B2 receptor in human HF15 cells assessed as inhibition of bradykinin-induced calcium mobilization; type: functional, cell-based
B2 bradykinin receptor [3] = target: T2, B2 bradykinin receptor (Cavia porcellus, UniProt O70526); experiment: Displacement of [3H]bradykinin from guinea pig B2 receptor
T2 sequence (O70526 whole entry): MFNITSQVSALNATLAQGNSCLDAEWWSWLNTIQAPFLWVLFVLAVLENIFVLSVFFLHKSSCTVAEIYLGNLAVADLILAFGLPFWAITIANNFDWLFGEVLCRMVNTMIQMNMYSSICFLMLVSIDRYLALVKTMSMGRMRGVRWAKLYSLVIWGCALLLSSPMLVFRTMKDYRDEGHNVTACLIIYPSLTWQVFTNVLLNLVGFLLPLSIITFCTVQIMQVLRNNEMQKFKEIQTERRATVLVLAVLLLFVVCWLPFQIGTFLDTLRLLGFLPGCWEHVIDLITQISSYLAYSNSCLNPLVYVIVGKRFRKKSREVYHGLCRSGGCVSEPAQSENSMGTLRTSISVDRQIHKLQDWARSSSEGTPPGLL

[4] = Aqueous solubility of the compound; type: physicochemical; conditions: aqueous solution
Cytochrome P450 2C19 = Cytochrome P450 2C19 (Homo sapiens, UniProt P33261); experiment: Inhibition of human CYP2C19 by microtiter plate assay; type: ADME
[5] = Metabolic stability in human liver microsomes at 1 uM by HPLC; type: ADME, Microsome; conditions: read-out: Stability
In short: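 Test compound was incubated with liver microsomes for 30 min. Stability is expressed as the percentage of parent compound remaining at the end of incubation.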

Cytochrome P450 3A4 = Cytochrome P450 3A4 (Homo sapiens, UniProt P08684); experiment: Inhibition of human CYP3A4 by microtiter plate assay; type: ADME
[6] = Displacement of [3H]bradykinin from B2 receptor N107A mutant
B2 bradykinin receptor [7] = target: T1, B2 bradykinin receptor; experiment: Displacement of [3H]bradykinin from wild-type B2 receptor
In short: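 Specific binding of [³H]-BK to recombinant human B₂ receptor expressed in HEK293 cells. Displacement by test compound is reported as IC₅₀. Values are the numerical average of at least two experiments.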

[8] = Clearance in Wistar rat at 1 mg/kg, iv or 1 mg/kg, po; type: ADME, organism-based; conditions: in vivo
[9] = Oral bioavailability in Wistar rat at 1 mg/kg; type: ADME, organism-based; conditions: in vivo
[10] = Terminal half life in Wistar rat at 1 mg/kg, iv or 1 mg/kg, po; type: ADME, organism-based; conditions: in vivo, read-out: beta t1/2

Sequence of Cytochrome P450 2C19 (P33261 whole entry): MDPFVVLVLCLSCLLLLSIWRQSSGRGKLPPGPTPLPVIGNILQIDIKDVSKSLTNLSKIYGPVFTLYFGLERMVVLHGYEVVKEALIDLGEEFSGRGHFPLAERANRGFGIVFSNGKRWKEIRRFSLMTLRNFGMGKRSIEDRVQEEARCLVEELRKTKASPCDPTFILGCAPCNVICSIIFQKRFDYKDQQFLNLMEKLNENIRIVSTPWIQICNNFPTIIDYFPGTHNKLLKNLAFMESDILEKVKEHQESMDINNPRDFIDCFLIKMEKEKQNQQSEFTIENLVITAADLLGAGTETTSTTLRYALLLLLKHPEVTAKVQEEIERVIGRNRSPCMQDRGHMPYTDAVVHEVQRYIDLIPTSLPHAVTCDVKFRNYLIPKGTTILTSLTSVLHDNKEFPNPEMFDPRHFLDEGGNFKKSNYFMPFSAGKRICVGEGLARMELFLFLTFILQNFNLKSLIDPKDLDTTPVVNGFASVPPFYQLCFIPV
Sequence of Cytochrome P450 3A4 (P08684 whole entry): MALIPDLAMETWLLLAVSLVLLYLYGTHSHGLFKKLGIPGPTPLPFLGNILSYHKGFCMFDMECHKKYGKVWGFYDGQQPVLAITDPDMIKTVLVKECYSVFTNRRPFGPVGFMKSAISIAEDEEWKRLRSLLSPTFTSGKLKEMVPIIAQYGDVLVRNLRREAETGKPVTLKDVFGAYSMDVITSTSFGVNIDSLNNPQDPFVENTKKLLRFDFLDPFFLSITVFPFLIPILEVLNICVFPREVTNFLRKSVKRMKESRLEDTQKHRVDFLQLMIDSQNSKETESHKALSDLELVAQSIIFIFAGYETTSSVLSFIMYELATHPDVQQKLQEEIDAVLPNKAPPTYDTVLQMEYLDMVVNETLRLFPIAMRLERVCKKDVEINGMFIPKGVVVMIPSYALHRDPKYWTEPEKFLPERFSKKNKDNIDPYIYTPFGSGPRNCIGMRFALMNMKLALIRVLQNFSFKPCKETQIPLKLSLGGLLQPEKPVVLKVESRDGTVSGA

| IC50 (B2 bradykinin receptor [1]) [nM] | IC50 (B2 bradykinin receptor [2]) [nM] | further results | Compound |
| --- | --- | --- | --- |
| 0.05 | – | – | Cc1cc(C)c2cccc(OCc3c(Cl)ccc(S(=O)(=O)NC4(C(=O)N5CCN(C(=O)[C@@H](N)CCC[N+](C)(C)C)CC5)CCOCC4)c3Cl)c2n1 [FASITIBANT CHLORIDE] |
| 200 | 3400 | – | Cc1cc(-c2ncc(C)n2C)c2cccc(OCc3c(Cl)cncc3Cl)c2n1 |
| 420 | 480 | – | Cc1cc(-c2nccs2)c2cccc(OCc3c(Cl)cncc3Cl)c2n1 |
| – | – | IC50 (B2 bradykinin receptor [3]): 0.3 nM | Cc1ccc2cccc(OCc3c(Cl)ccc(N(C)C(=O)CNC(=O)/C=C/c4ccc(C(F)(F)F)cc4)c3C#N)c2n1 |
| 4 | 1.4 | – | Cc1cc(-c2ccnn2C)c2cccc(OCc3c(Cl)cncc3Cn3cccc(C(F)(F)F)c3=O)c2n1 |
| – | – | solubility [4]: < 1 µM | Cc1ccc2cccc(OCc3c(Cl)cccc3Cl)c2n1 |
| 90 | 760 | – | Cc1cc(-c2nccn2C)c2cccc(OCc3c(Cl)cncc3Cl)c2n1 |
| 80 | 300 | – | Cc1cc(-c2cscn2)c2cccc(OCc3c(Cl)cncc3Cl)c2n1 |
| 200 | 330 | – | Cc1cc(-c2csnc2C)c2cccc(OCc3c(Cl)cncc3Cl)c2n1 |
| 64 | 400 | – | Cc1cc(-c2ncsc2C)c2cccc(OCc3c(Cl)cncc3Cl)c2n1 |
| 0.67 | – | – | Cc1cc(C)c2cccc(OCc3c(Cl)ccc(S(=O)(=O)N4CCC[C@H]4C(=O)CCCNC(=O)c4ccc(C(=N)N)cc4)c3Cl)c2n1 |
| 110 | 67 | – | Cc1cc(-c2scnc2C)c2cccc(OCc3c(Cl)cncc3Cl)c2n1 |
| 3600 | 6300 | – | Cc1cc(-c2cn[nH]c2C)c2cccc(OCc3c(Cl)cncc3Cl)c2n1 |
| 980 | 2500 | – | Cc1cc(-c2scnc2Cl)c2cccc(OCc3c(Cl)cncc3Cl)c2n1 |
| 7100 | – | – | Cc1cc(-c2nncn2C)c2cccc(OCc3c(Cl)cncc3Cl)c2n1 |
| 8.8 | 0.54 | IC50 (Cytochrome P450 2C19): > 5000 nM; remaining at 1 µM [5]: 45%; IC50 (Cytochrome P450 3A4): > 5000 nM | Cc1cc(-c2ccnn2C)c2cccc(OCc3c(C)ccnc3Cn3cccc(C(F)(F)F)c3=O)c2n1 |
| 7.5 | 24 | – | Cc1cc(-c2ccnn2C)c2cccc(OCc3c(Cl)cncc3SCC(=O)N(C)C)c2n1 |
| 7.8 | 2.3 | – | Cc1cc(-c2ccnn2C)c2cccc(OCc3c(Cl)cncc3CNC(=O)C(C)C)c2n1 |
| 6.6 | 2.8 | – | Cc1cc(-c2ccnn2C)c2cccc(OCc3c(Cl)cncc3CNC(=O)N(C)C)c2n1 |
| 33 | 190 | – | Cc1cc(-c2ccnn2C)c2cccc(OCc3c(Cl)cncc3CCC(N)=O)c2n1 |
| 50 | 29 | IC50 [6]: 2300 nM; IC50 (B2 bradykinin receptor [7]): 470 nM | Cc1cc(-c2ccnn2C)c2cccc(OCc3c(Cl)cncc3Sc3nccs3)c2n1 |
| 20 | 70 | – | Cc1cc(-c2nscc2C)c2cccc(OCc3c(Cl)cncc3Cl)c2n1 |
| 50 | 180 | remaining at 1 µM [5]: 7% | Cc1cc(-c2ccnn2C)c2cccc(OCc3c(Cl)cncc3Cl)c2n1 |
| 430 | 3800 | – | Cc1cc(-c2conc2C)c2cccc(OCc3c(Cl)cncc3Cl)c2n1 |
| 310 | 350 | – | Cc1cc(-c2cc[nH]n2)c2cccc(OCc3c(Cl)cncc3Cl)c2n1 |

| IC50 (B2 bradykinin receptor [1]) [nM] | IC50 (B2 bradykinin receptor [2]) [nM] | further results | Compound |
| --- | --- | --- | --- |
| 580 | 2500 | solubility [4]: > 50 µM | Cc1cc(-n2ccnc2)c2cccc(OCc3c(Cl)cncc3Cl)c2n1 |
| 110 | 390 | remaining at 1 µM [5]: 19% | Cc1cc(-c2n[nH]cc2C)c2cccc(OCc3c(Cl)cncc3Cl)c2n1 |
| 4400 | – | – | Cc1cc(-c2cncn2C)c2cccc(OCc3c(Cl)cncc3Cl)c2n1 |
| 32 | 920 | – | Cc1cc(-n2cccn2)c2cccc(OCc3c(Cl)cncc3Cl)c2n1 |
| 36 | 73 | – | Cc1cc(-c2ccnn2C)c2cccc(OCc3c(Cl)cncc3CCC(=O)N(C)C)c2n1 |
| 8.3 | 12 | – | Cc1cc(-c2ccnn2C)c2cccc(OCc3c(Cl)cncc3COC(=O)N(C)C)c2n1 |
| 10 | 1.8 | IC50 (Cytochrome P450 2C19): 1600 nM; remaining at 1 µM [5]: 17%; IC50 (Cytochrome P450 3A4): 2500 nM | Cc1cc(-c2ccnn2C)c2cccc(OCc3c(C)ccnc3CNC(=O)C3CCCCC3)c2n1 |
| 210 | 730 | remaining at 1 µM [5]: 35% | Cc1cc(-c2ncsc2Cl)c2cccc(OCc3c(Cl)cncc3Cl)c2n1 |
| 135 | 420 | – | Cc1cc(-c2cncs2)c2cccc(OCc3c(Cl)cncc3Cl)c2n1 |
| 6.5 | 91 | – | Cc1cc(-c2ccnn2C)c2cccc(OCc3c(Cl)cncc3OCC(=O)N(C)C)c2n1 |
| 6 | 260 | – | CC(=O)OCc1cncc(Cl)c1C(=O)c1cccc2c(-c3ccnn3C)cc(C)nc12 |
| 517 | 1600 | – | Cc1cc(-c2ccnn2C)c2cccc(OCc3ccncc3Cl)c2n1 |
| 14 | 110 | – | Cc1cc(-c2ccnn2C)c2cccc(OCc3c(Cl)cncc3CNS(C)(=O)=O)c2n1 |
| 5.4 | 3.8 | IC50 (Cytochrome P450 2C19): > 5000 nM; remaining at 1 µM [5]: 13%; IC50 (Cytochrome P450 3A4): 3100 nM | Cc1cc(-c2ccnn2C)c2cccc(OCc3c(C)ccnc3CNC(=O)C(C)C)c2n1 |
| 12 | 24 | – | CC(=O)NCc1cncc(Cl)c1COc1cccc2c(-c3ccnn3C)cc(C)nc12 |
| 5300 | – | – | Cc1ccc2cccc(OCc3c(Cl)cncc3Cl)c2n1 |
| 200 | 1300 | – | Cc1cc(-n2ccnc2C)c2cccc(OCc3c(Cl)cncc3Cl)c2n1 |
| 5.1 | 3.6 | – | Cc1cc(-c2ccnn2C)c2cccc(OCc3c(Cl)cncc3Cn3ccccc3=O)c2n1 |
| 10 | 1.3 | IC50 (Cytochrome P450 2C19): 300 nM; remaining at 1 µM [5]: 34%; IC50 (Cytochrome P450 3A4): 300 nM | Cc1cc(-c2ncsc2Cl)c2cccc(OCc3c(C)ccnc3Cn3cccc(C(F)(F)F)c3=O)c2n1 |
| 140 | 260 | – | Cc1cc(-c2ccnn2C)c2cccc(OCc3c(Cl)cncc3COc3ccccn3)c2n1 |
| 68 | 2400 | – | Cc1cc(-c2ncnn2C)c2cccc(OCc3c(Cl)cncc3Cl)c2n1 |
| 6050 | > 5000 | – | Cc1cc(-c2ocnc2C)c2cccc(OCc3c(Cl)cncc3Cl)c2n1 |
| 37 | 76 | – | Cc1cc(-c2ccnn2C)c2cccc(OCc3c(Cl)cncc3[S+]([O-])CC(=O)N(C)C)c2n1 (configuration not stated) |
| 8.7 | 1.1 | IC50 (Cytochrome P450 2C19): > 5000 nM; clearance [8]: 21 mL/min/kg; bioavailability [9]: > 17%; remaining at 1 µM [5]: 21%; IC50 (Cytochrome P450 3A4): 3800 nM; half-life [10]: 1.12 h | Cc1cc(-c2[nH]ncc2C)c2cccc(OCc3c(C)ccnc3Cn3cccc(C(F)(F)F)c3=O)c2n1 |
| 18 | 43 | – | Cc1cc(-c2ccnn2C)c2cccc(OCc3c(Cl)cncc3Sc3nccn3C)c2n1 |
